From ChEMBL document CHEMBL3745654, “N-Alkylated arylsulfonamides of (aryloxy)ethyl piperidines: 5-HT(7) receptor selectivity versus multireceptor profile” (Bioorg Med Chem, 2016)
Calls of active or inactive are those of the source. No cut-off for these calls is given here.

How the values were obtained:
Mus musculus [1] = experiment: Antidepressant-like activity in Swiss albino mouse assessed as reduction in immobility time at 0.312 to 1.25 mg/kg, ip dosed 60 mins before test measured after 6 mins by forced swim test; format: functional, organism-based
Method in brief: (§1)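 Male Swiss albino mice (22–26 g), 7–12 per dose. Compounds dissolved in distilled water and given ip 60 min before test. Each mouse placed for 6 min in a glass cylinder with 10 cm of water at 23–25 °C. Immobility (floating with minimal movement) scored over the last 4 min by a blinded observer. One-way ANOVA with Bonferroni.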

Mus musculus [2] = experiment: Toxicity in Swiss albino mouse assessed as effect on spontaneous locomotor activity at 0.312 to 1.25 mg/kg, ip dosed 60 mins before test measured after 2 to 6 mins; format: organism-based; settings: in vivo
[3] = Drug metabolism in mouse liver microsomes assessed as retention time of N-dealkylated metabolite at 20 uM at pH 7.4 incubated for 15 mins by UPLC/MS analysis in presence of NADPH; format: ADME; settings: pH 7.4, 0.25 h
Method in brief: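 Compound (20 µM) incubated with mouse liver microsomes (0.2 mg/ml) in 100 mM potassium phosphate, pH 7.4, 37 °C. Reaction started with NADPH-regenerating system; blank without NADPH run in parallel. Sampling at 5, 15, 30 and 60 min (some to 120 min), in duplicate. Levallorphan internal standard; UPLC/MS quantitation. t1/2 from ln % remaining vs time.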

[4] = target: D(3) dopamine receptor (Homo sapiens) (UniProt P35462); experiment: […] human dopamine D3 receptor expressed in CHO cells assessed as inhibition of dopamine-induced cAMP level at 1 uM after 30 mins by HTRF method; format: cell-based
D(3) dopamine receptor (Homo sapiens), sequence (P35462 whole entry): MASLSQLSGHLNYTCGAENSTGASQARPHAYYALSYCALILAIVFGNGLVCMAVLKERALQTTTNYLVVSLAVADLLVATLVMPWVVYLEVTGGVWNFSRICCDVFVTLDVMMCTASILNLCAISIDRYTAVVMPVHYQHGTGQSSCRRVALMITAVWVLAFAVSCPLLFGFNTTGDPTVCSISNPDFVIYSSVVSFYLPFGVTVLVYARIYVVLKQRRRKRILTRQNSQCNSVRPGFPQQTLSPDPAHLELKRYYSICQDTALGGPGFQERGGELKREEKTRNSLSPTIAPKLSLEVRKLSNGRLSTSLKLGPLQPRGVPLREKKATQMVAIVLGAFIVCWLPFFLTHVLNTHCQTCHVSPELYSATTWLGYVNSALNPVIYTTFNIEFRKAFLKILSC

Mus musculus [5] = experiment: Antidepressant-like activity in Swiss albino mouse assessed as reduction in immobility time at 1.25 to 5 mg/kg, ip dosed 60 mins before test measured after 6 mins by forced swim test; format: functional, organism-based; method in brief: as §1
Mus musculus [6] = experiment: Toxicity in Swiss albino mouse assessed as effect on spontaneous locomotor activity at 1.25 to 5 mg/kg, ip dosed 60 mins before test measured after 2 to 6 mins; format: organism-based; settings: in vivo
Rattus norvegicus [7] = experiment: Effect on exploratory activity in PCP-treated Sprague-Dawley rat at 1 mg/kg, ip dosed 1 hr and 15 mins before familiarization phase by novel object recognition test; format: functional, organism-based
Method in brief: (§2)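 Male Sprague–Dawley rats (~250 g), 7–12 per group, PCP-induced deficit model. Compounds ip 1 h and 15 min before T1. Day 1: 5-min arena habituation. Day 2: two 3-min trials 1 h apart, with two identical objects, then one replaced by a novel object. Exploration and distance video-tracked; discrimination index computed; ANOVA with Newman–Keuls.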

Rattus norvegicus [8] = experiment: Pro-cognitive effect in ip dosed Sprague-Dawley rat assessed as amelioration of PCP-induced memory deficit dosed 1 hr and 15 mins before familiarization phase by novel object recognition test; format: functional; settings: for minimal effective dose: read-out: MED; method in brief: as §2

Structure (SMILES)	Activity (Mus musculus [1])	Activity (Mus musculus [2])	Retention_time [3]	inhibition [4]	Activity (Mus musculus [5])	Activity (Mus musculus [6])	Activity (Rattus norvegicus [7])	Activity (Rattus norvegicus [8])	minimal effective dose (Rattus norvegicus [8])
CN(C1CCN(CCOc2ccccc2C(C)(C)C)CC1)S(=O)(=O)c1cnn(C)c1	Active	Non-toxic	–	–	–	–	–	–	–
CN(C1CCN(CCOc2ccccc2-c2ccccc2)CC1)S(=O)(=O)c1cnn(C)c1	–	–	4.64 min	> 91%	Active	Non-toxic	–	–	–
Cn1cc(S(=O)(=O)N(CC2CC2)C2CCN(CCOc3ccccc3-c3ccccc3)CC2)cn1	–	–	4.59 min	> 91%	–	–	inactive	Dose-dependent effect	1 mg/kg
Cn1cc(S(=O)(=O)N(CC2CC2)C2CCN(CCOc3ccccc3C(C)(C)C)CC2)cn1	–	–	–	–	–	–	inactive	Dose-dependent effect	1 mg/kg
